Among the data in PubChem BioAssay are growth inhibition values, retold here.

The source made the active and inactive calls.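 The calls were made as follows: active = growth inhibition above 25% in both replicates, a cutoff set 3 SD above the mean; inconclusive = above 25% in only one replicate; inactive = the rest.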

A short description of the test: S. cerevisiae growth inhibition in permissive medium (OD615), pilot counter-assay for S. cerevisiae lifespan shortening project, permissive growth control (AID 705). Conditions: OD615, 24 h, at 10 µM, stronger effect = higher value. The procedure, abridged: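 Material: engineered DeaD yeast; Compound: one dose 10 µM, DMSO 0.25% final; Detection: absorbance (optical density) at 615 nm; Buffer or medium: permissive raffinose/galactose medium; Timing: 24 h exposure, 30 °C.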
`O=C(CN1CCOCC1)Nc1cc(Cl)ccc1Cl`: the growth inhibition is -13.4% (inactive).

As to `COc1ccc(S(=O)(=O)Cc2ccc(C(=O)NC(C)C)o2)cc1`, the growth inhibition is -1.35% (inactive). Take `CCCCCn1c(CN2CC(C)OC(C)C2)nc2c1c(=O)n(C)c(=O)n2C` (stereo not given): the growth inhibition is -9.73% (inactive).

As for `COC(=O)C1CCN(C(=O)c2ccccc2NC(C)=O)CC1`, the growth inhibition was -12% (inactive). To `CCN1CCN(c2cc(C)c3cc(NC(=O)Cc4ccc(OC)c(OC)c4)ccc3n2)CC1` belongs -15.9% (inactive); to `CNC(=O)c1cc2cc(OC)ccc2n1CCN(C)C`, -8.87% (inactive). To `COc1ccc(NC(=O)CSc2nnc(-c3ccccn3)n2N)cc1` belongs -5.41% (inactive). The value for `COc1cc(C)c(N(C(C)=O)c2ccccc2)c(C)c1` was -10.7% (inactive). As to `CCc1ccc(N2CCN(C(=O)c3ccc(OC)c(OC)c3)CC2)cc1`, the growth inhibition is -15.2% (inactive). For the compound `O=C(C1CCC(CNc2c(N3CCOCC3)c(=O)c2=O)CC1)N1CCN(c2ccccc2)CC1` (stereo not given), the growth inhibition was -0.4% (inactive). To `CC1(C)C(=O)OC(C(=O)c2ccccc2)C(C)(C)C1=O` (stereo not given) belongs -7.95% (inactive); to `c1ccc(Sc2nc(N3CCCCC3)nc(N3CCCCC3)n2)nc1`, 4.63% (inactive); to `COC(=O)c1nc2n(n1)C(c1cccc(Cl)c1)C1=C(CC(C)(C)CC1=O)N2` (stereo not given), 2.12% (inactive). The value for `CCN(CC)C(=O)Cn1c(=O)n(-c2ccccc2)c(=O)n1CC(=O)N(CC)CC` was -4.64% (inactive); that for `CN(C)c1ccc(C2N(c3ccc(Cl)cc3)C(=O)C3CCCN32)cc1` (stereo not given) was -2.63% (inactive). As to `O=C(CN1C(=O)c2ccccc2C1=O)Nc1cccc2cccnc12`, the growth inhibition was -14.6% (inactive).

As to `O=C(Cn1ncc2ccccc21)N1CCc2ccccc21`, the growth inhibition is -9.24% (inactive). To `O=C(C1CCCN(S(=O)(=O)c2ccccc2)C1)N1CCCCCC1` (stereo not given) belongs -1.18% (inactive). The value for `Cc1cccc(NC(=O)c2ccc(S(=O)(=O)N3CCCCC3)cc2)n1` was -8.26% (inactive). To `CC(=O)NC(CCS(C)(=O)=O)C(=O)Nc1cccc(Cl)c1Cl` (stereo not given) belongs -2.35% (inactive); to `Cc1cc(C)c(S(=O)(=O)Nc2nnc(C)s2)c(C)c1`, -20.6% (inactive); to `CCC(=O)Nc1nc2ccccc2n1CCN1CCOCC1`, -9.48% (inactive). As for `CNC(=O)c1nnc(Cc2ccc(F)cc2)o1`, the growth inhibition is 2.65% (inactive). With `CCSc1nc2c([nH]c3ccccc32)c(=O)n1C`, the growth inhibition is -14.2% (inactive). To `CCOc1ccccc1NC(=O)CCS(=O)(=O)c1cccc2nonc12` belongs -15% (inactive); to `O=C1C2CC=C(Cl)CC2C(=O)N1CC1Cc2ccccc2CO1` (stereo not given), -5.07% (inactive). Regarding `COc1ccc(OC)c2c1CC(C)(C)NC2=O`, the growth inhibition was 0.615% (inactive).

For `CCOc1ccc(N(CC(=O)NCc2ccccc2)S(=O)(=O)c2c(C)noc2C)cc1`, the growth inhibition was -21.6% (inactive). Regarding `COC(=O)C1=C(C)N(C)C(C)=C(C(=O)OC)C1c1cccc(Br)c1`, the growth inhibition was -16.7% (inactive).

As for `Cc1ccc(C2CC(c3ccc(Cl)cc3)n3nc(N)nc3N2)cc1` (stereo not given), the growth inhibition is 1.88% (inactive). In the case of `COc1ccc(CNC(=O)CS(=O)Cc2nc(-c3ccccc3C)oc2C)cc1` (stereo not given), the growth inhibition was -3.65% (inactive).

In the case of `O=C1CCCC/C1=C\Nc1ccc(Cl)cn1`, the growth inhibition was -4.26% (inactive). The value for `C=CCN1C(=Nc2ccccc2)SC/C1=C\C(=O)OC` was -14.6% (inactive); that for `O=C(CC12CC3CC(CC(C3)C1)C2)NCO` was 4.32% (inactive); that for `COc1ccc(C2C(C(N)=O)=C(C)Nc3nc(-c4ccccc4Cl)nn32)c(OC)c1` (stereo not given) was -17.8% (inactive). To `Nc1c(Br)cc(Br)c(N2CCCC2=O)c1Br` belongs -6.31% (inactive); to `Cc1ccccc1NC(=O)CSc1[nH]c(=O)cc(C)c1C#N`, -1.3% (inactive); to `O=C(Cn1nc(C(=O)O)c2ccccc2c1=O)NCC1CCCO1` (stereo not given), -4.73% (inactive). To `Cc1cc(C(=O)NCc2ccco2)cs1` belongs -6.77% (inactive); to `Cc1cc(Nc2cccc(Cl)c2C)n2ncnc2n1`, -2.94% (inactive).
